The text below walks through data of ChEMBL document CHEMBL4665779, “Novel 2-Substituted 3-Hydroxy-1,6-dimethylpyridin-4(1H)-ones as Dual-Acting Biofilm Inhibitors of Pseudomonas aeruginosa” (J Med Chem, 2020).

Series [1] in a line: Growth inhibition of Pseudomonas aeruginosa PAO1 at 512 uM by CLSI-based broth microdilution method. Put shortly: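 Broth microdilution following CLSI standards: two-fold serial dilutions were made in Mueller-Hinton broth and inoculated with P. aeruginosa to a final OD600 of 0.05. The top final concentration is printed as […].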
For orientation: Broth dilution looks for growth in wells or tubes with falling amounts of substance.

The test system of series [2] is Pseudomonas aeruginosa. Briefly: Antibiofilm activity against Pseudomonas aeruginosa PAO1 assessed as inhibition of biofilm formation after 18 hrs by crystal violet staining based assay. In kind it is functional, organism-based. Particulars: PAO1, 18 h.
Series [3] in a line: Metal chelating activity assessed as negative logarithm of total free ferric ion concentration in a solution at 60 uM measured after 48 hrs in presence of CP645 probe and Fe-NTA by fluorescence spectrophotometry analysis.
For series [4], the system named is Pseudomonas aeruginosa PAO1. The experiment in a line: Induction of iron chelation in Pseudomonas aeruginosa PAO1 assessed as increase in intracellular pyoverdin level at 1.25 to 20 uM in presence of 10 uM FeCl3 by fluorescence microplate reader assay. In kind it is cell-based. Particulars: dose microM 1.25-20.
The subject of series [5] is Pseudomonas aeruginosa PAO1. Briefly: Induction of iron chelation in Pseudomonas aeruginosa PAO1 assessed as increase in intracellular pyochelin level at 1.25 to 20 uM in presence of 10 uM FeCl3 by fluorescence microplate reader assay. It counts as cell-based. The following applies: dose microM 1.25-20.
Series [6] concerns Vero. The experiment in a line: Cytotoxicity against African green monkey Vero cells assessed as reduction in cell viability at 1.25 to 100 uM after 16 hrs by MTT assay. It counts as cell-based. The following applies: chlorocebus sabaeus, dose 1.25-100 µM. In short, it runs like this: (§1)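 MTT assay on Vero or LO2 cells seeded at 5000–15000 cells/well for 16 h, then washed with PBS. Compound (0–100 μM) added in DMEM for 16 h at 37 °C, 5% CO2. MTT added for 3 h, formazan dissolved in DMSO with shaking, OD570 read. Triplicate, mean ± SD.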
(Tetrazolium dyes change colour on reduction, which living cells bring about.)

The test system of series [7] is Pseudomonas aeruginosa PAO1. Briefly: Induction of iron chelation in Pseudomonas aeruginosa PAO1 assessed as increase in iron deficiency by measuring change in total ferric ion concentration at 20 uM by inductively coupled plasma mass spectrometry (reference value: 1.91 +/- 0.8 uM).
The subject of series [8] is L02. The experiment in a line: Cytotoxicity against human L02 cells assessed as reduction in cell viability at 1.25 to 100 uM after 16 hrs by MTT assay. It counts as cell-based. The following applies: l02, 16 h, dose 1.25-100 µM. In short, it runs like this:
as §1

The source made the active and inactive calls. The rule behind the calls is not given here.

In the case of `COc1ccccc1C(=O)NCc1c(O)c(=O)cc(C)n1C`, the “growth inhibition (GI)” value in series [1] is listed as “Non-Toxic”. Also, the 50% inhibitory concentration (IC50) – broadly, the concentration that gives 50% inhibition – in series [2] was 69.7 µM.

As to `Cc1cc(=O)c(O)c(CNC(=O)Cc2ccccc2)n1C`, the “growth inhibition (GI)” value in series [1] is on record as “Non-Toxic”. The concentration for half-maximal inhibition (IC50) in series [2] was 28.1 µM.

`Cc1cc(=O)c(O)c(CNC(=O)C2CCC2)n1C`: the “growth inhibition (GI)” value in series [1] is given as “Non-Toxic”. In series [2], the IC50 was 64.1 µM.

Regarding `Cc1cc(=O)c(O)c(CNC(=O)CC2CCCCC2)n1C`, the “growth inhibition (GI)” value in series [1] is reported as “Non-Toxic”. In addition, in series [2], the 50% inhibitory concentration (IC50) came to 46.8 µM.

Regarding `CCCCCNCc1c(O)c(=O)cc(C)n1C`, in series [1], the “growth inhibition (GI)” value is on record as “Non-Toxic”. The IC50 in series [2] is above 100 µM.

Consider `CCCCCCCC(=O)NCc1c(O)c(=O)cc(C)n1C`, for which the “growth inhibition (GI)” value in series [1] is reported as “Non-Toxic”. Also, in series [2], the IC50 is above 100 µM.

On to `Cc1cc(=O)c(O)c(CNC(=O)c2ccc(F)cc2)n1C`, for which the “growth inhibition (GI)” value in series [1] was “Non-Toxic”. Further, the half-inhibitory concentration (IC50) in series [2] is above 100 µM.

In the case of `Cc1cc(=O)c(O)c(CNS(=O)(=O)c2cccc3c2NCCC3)n1C`, the “growth inhibition (GI)” value in series [1] is “Non-Toxic”. For the same compound, the half-maximal inhibitory concentration (IC50) in series [2] stood at 35.3 µM.

Regarding `COc1ccc(CCCC(=O)NCc2c(O)c(=O)cc(C)n2C)cc1`, the “growth inhibition (GI)” value in series [1] was “Non-Toxic”. Further, the half-maximal inhibitory concentration (IC50) in series [2] is above 100 µM.

Take `CCCC(=O)NCc1c(O)c(=O)cc(C)n1C`: the “growth inhibition (GI)” value in series [1] is “Non-Toxic”. Further, the IC50 in series [2] is 45.1 µM.

As to `Cc1cc(=O)c(O)c(CNS(=O)(=O)c2ccccc2)n1C`, in series [1], the “growth inhibition (GI)” value is reported as “Non-Toxic”. Also, the half-maximal inhibitory concentration (IC50) in series [2] is above 100 µM.

Turning to `Cc1cc(=O)c(O)c(CNCCCN2CCN(C)CC2)n1C`, in series [1], the “growth inhibition (GI)” value is reported as “Non-Toxic”. Further, in series [2], the IC50 worked out at 16.9 µM.

On to `Cc1cc(=O)c(O)c(CNC(=O)C2CC2)n1C`, for which, in series [1], the “growth inhibition (GI)” value is listed as “Non-Toxic”. For the same compound, in series [2], the concentration for half-maximal inhibition (IC50) is above 100 µM.

Turning to `Cc1cc(=O)c(O)c(CNC(=O)c2ccc(C(F)(F)F)cc2)n1C`, the “growth inhibition (GI)” value in series [1] is given as “Non-Toxic”. In addition, the IC50 in series [2] was determined as 61.1 µM.

On to `Cc1cc(=O)c(O)c(CNC(=O)c2ccccc2)n1C`, for which the “growth inhibition (GI)” value in series [1] was “Non-Toxic”. In addition, in series [2], the concentration for half-maximal inhibition (IC50) came out at 41.7 µM.

For the compound `Cc1cc(=O)c(O)c(CNS(=O)(=O)c2ccc(C(C)(C)C)cc2)n1C`, the “growth inhibition (GI)” value in series [1] is given as “Non-Toxic”. Moreover, the IC50 in series [2] stood at 51.6 µM.

Turning to `Cc1cc(=O)c(O)c(CNC(=O)Cc2ccc(F)cc2)n1C`, in series [1], the “growth inhibition (GI)” value was “Non-Toxic”. Also, in series [2], the IC50 was determined as 55 µM.

As for `Cc1cc(=O)c(O)c(CNC(=O)c2cccc3ccccc23)n1C`, the “growth inhibition (GI)” value in series [1] is recorded as “Non-Toxic”. In series [2], the half-inhibitory concentration (IC50) came to 75.6 µM.

For `Cc1cc(=O)c(O)c(CNS(=O)(=O)c2ccc(-c3ccccc3)cc2)n1C`, the “growth inhibition (GI)” value in series [1] is listed as “Non-Toxic”. Further, in series [2], the IC50 is above 100 µM.

Regarding `Cc1cc(=O)c(O)c(CNC(=O)C2CCCCC2)n1C`, the “growth inhibition (GI)” value in series [1] was “Non-Toxic”. Moreover, the IC50 in series [2] stood at 63.4 µM.

For the compound `Cc1c(O)c(=O)ccn1C` [DEFERIPRONE], the log(activity) in series [3] was -20.8. In addition, the outcome in series [4] was inactive. Besides, in series [5], the outcome was Active. Moreover, the Activity result is “Non-Toxic” in series [6], 1.23 µM in series [7] and “Non-Toxic” in series [8]. Further, in series [2], the half-inhibitory concentration (IC50) is above 100 µM.

Turning to `COc1cccc(C(=O)NCc2c(O)c(=O)cc(C)n2C)c1`, in series [1], the “growth inhibition (GI)” value is given as “Non-Toxic”. Moreover, the IC50 in series [2] was above 100 µM.

Consider `Cc1cc(=O)c(O)c(CNC(=O)C2CCCC2)n1C`, for which the “growth inhibition (GI)” value in series [1] is given as “Non-Toxic”. For the same compound, the concentration for half-maximal inhibition (IC50) in series [2] was found to be 65.1 µM.

With `COc1ccc(CCC(=O)NCc2c(O)c(=O)cc(C)n2C)cc1`, in series [1], the “growth inhibition (GI)” value is on record as “Non-Toxic”. In addition, the 50% inhibitory concentration (IC50) in series [2] was 59.1 µM.

For the compound `Cc1cc(=O)c(O)c(CNC(=O)c2ccncc2)n1C`, in series [1], the “growth inhibition (GI)” value is “Non-Toxic”. Also, in series [2], the IC50 was above 100 µM.

As for `COc1ccc(CC(=O)NCc2c(O)c(=O)cc(C)n2C)cc1`, in series [1], the “growth inhibition (GI)” value was “Non-Toxic”. For the same compound, the IC50 in series [2] was determined as 65.5 µM.

Consider `COc1ccc(S(=O)(=O)NCc2c(O)c(=O)cc(C)n2C)cc1`, for which the “growth inhibition (GI)” value in series [1] was “Non-Toxic”. In series [2], the IC50 is above 100 µM.

As for `CCCCCCCCCC(=O)CC(=O)NCc1c(O)c(=O)cc(C)n1C`, the “growth inhibition (GI)” value in series [1] is on record as “Non-Toxic”. The IC50 in series [2] is above 100 µM.

Consider `Cc1cc(=O)c(O)c(CNC(=O)c2ccnc(C(F)(F)F)c2)n1C`, for which the “growth inhibition (GI)” value in series [1] is listed as “Non-Toxic”. For the same compound, the 50% inhibitory concentration (IC50) in series [2] was above 100 µM.

In the case of `CCCCNCc1c(O)c(=O)cc(C)n1C`, the “growth inhibition (GI)” value in series [1] is given as “Non-Toxic”. The concentration for half-maximal inhibition (IC50) in series [2] was 52.5 µM.

As to `Cc1ccc(S(=O)(=O)NCc2c(O)c(=O)cc(C)n2C)cc1`, the “growth inhibition (GI)” value in series [1] is given as “Non-Toxic”. For the same compound, in series [2], the IC50 stood at 59.3 µM.

In the case of `Cc1cc(=O)c(O)c(CNCC2CN(Cc3ccc(F)cc3)CCO2)n1C` (centres undefined), the “growth inhibition (GI)” value in series [1] is given as “Non-Toxic”. Further, the IC50 in series [2] was above 100 µM.

As to `Cc1cc(=O)c(O)c(CNC2CCCC2)n1C`, the “growth inhibition (GI)” value in series [1] is given as “Non-Toxic”. Besides, the IC50 in series [2] came to 14.9 µM.

`Cc1cc(=O)c(O)c(CNC(=O)Cc2ccc(Cl)cc2)n1C`: in series [1], the “growth inhibition (GI)” value was “Non-Toxic”. Moreover, the concentration for half-maximal inhibition (IC50) in series [2] was above 100 µM.

On to `Cc1cc(=O)c(O)c(CNS(=O)(=O)c2ccc(F)cc2)n1C`, for which, in series [1], the “growth inhibition (GI)” value is given as “Non-Toxic”. Besides, in series [2], the half-maximal inhibitory concentration (IC50) is above 100 µM.

Regarding `COc1cccc(NCc2c(O)c(=O)cc(C)n2C)c1`, in series [1], the “growth inhibition (GI)” value is “Non-Toxic”. Moreover, the IC50 in series [2] was above 100 µM.

For the compound `CCCCCC(=O)NCc1c(O)c(=O)cc(C)n1C`, the “growth inhibition (GI)” value in series [1] is given as “Non-Toxic”. In addition, in series [2], the IC50 came out at 57.9 µM.

Consider `COc1ccc(C(=O)NCc2c(O)c(=O)cc(C)n2C)cc1`, for which the “growth inhibition (GI)” value in series [1] is listed as “Non-Toxic”. Besides, the IC50 in series [2] was determined as 38.4 µM.

For the compound `CCCCC(=O)NCc1c(O)c(=O)cc(C)n1C`, the “growth inhibition (GI)” value in series [1] is on record as “Non-Toxic”. For the same compound, the IC50 in series [2] was found to be 56.9 µM.

Take `Cc1cc(=O)c(O)c(CNC2CCN(C)CC2)n1C`: in series [1], the “growth inhibition (GI)” value was “Non-Toxic”. The IC50 in series [2] was 35 µM.

Consider `Cc1cc(=O)c(O)c(CNC(=O)C2CCCO2)n1C` (centres undefined), for which the “growth inhibition (GI)” value in series [1] is “Non-Toxic”. Also, the 50% inhibitory concentration (IC50) in series [2] came out at 26.5 µM.

Regarding `Cc1cc(=O)c(O)c(CNC(C)C)n1C`, the “growth inhibition (GI)” value in series [1] is reported as “Non-Toxic”. In series [2], the IC50 worked out at 24.5 µM.
